Platelet DG rel: platelet dense granule release activity. human platelet-rich plasma, SFLLRN dense granule ATP release, luminescence. inhibition, %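 (compounds screened at 7.5 µM in platelet-rich plasma)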. 300,000 tested, 0.22% active. AID 1663;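 active = mean replicate score, as percent of positive control, at or above 50; inconclusive = mean below 50 but at least one replicate at or above 50; inactive = mean and every replicate below 50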
SENP7 block: SENP7 protease inhibition. 330,000 tested, 1.5% active. AID 434973. inhibition, % at 5 µM. recombinant SENP7, Z-RLRGG-aminoluciferin luminescence, 40 min;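 active = inhibition above about 50% at the single test dose, limit read from the data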
SENP6 block: blocks the human protease SENP6. 330,000 tested, 1.8% active. Recombinant SENP6 catalytic domain, aminoluciferin luminescence. inhibition, % at 10 µM;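 active = inhibition above about 50% at the single tested dose, limit read from the data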
SENP1 FRET inh: inhibitors of human SENP1 SUMO protease catalytic domain; recombinant SENP1 catalytic domain, CyPet-SUMO1-YPet FRET cleavage; inhibition, % at 10 µM; 360,000 tested, 0.21% active; AID 624204;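 active = inhibition at least 30% at 10 µM, raw YFP signal under a set limit, fluorescence ratio 0.5 to 1.5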
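Test system: human SENP1 catalytic domain; medium: Tris pH 8 buffer plus EDTA, NaCl, BME, BSA, NP40, catalase; incubation: 50 min reaction at room temperature; technique: FRET, CFP and YFP emission; controls: no-enzyme low control and enzyme-plus-DMSO high control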
SENP8 block-1: inhibitors of human SENP8 protease; AID 602440; 360,000 tested, 0.64% active; recombinant SENP8, Nedd8 substrate fluorescence; inhibition, % at 20 µM; in the data active = inhibition mostly above about 40%, no sharp cut-off; inactive = mostly below about 27%
Target sequence (Q96LD8 whole entry, looked up): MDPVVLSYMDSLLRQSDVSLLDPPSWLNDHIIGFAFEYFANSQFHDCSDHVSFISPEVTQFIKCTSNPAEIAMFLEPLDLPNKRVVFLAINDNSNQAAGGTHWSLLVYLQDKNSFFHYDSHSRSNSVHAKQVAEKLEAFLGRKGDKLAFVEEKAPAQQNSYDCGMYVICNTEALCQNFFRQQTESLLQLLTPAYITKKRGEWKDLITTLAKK
SENP8 block-2: inhibitors of human SENP8 protease; purified SENP8, Z-RLRGG-aminoluciferin cleavage, luminescence; inhibition, % at 10 µM; 330,000 tested, 1.2% active; AID 2540; in the data active = inhibition above about 50%
SENP8 confirm: confirmation of human SENP8 protease inhibitors. shares compounds with SENP7 block. AID 488912. 6,200 tested, 40% active. Recombinant SENP8, Z-RLRGG-aminoluciferin luminescence, 60 min. inhibition, % at 12.5 µM;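 active = mean inhibition across replicates above about 50%, limit read from the data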
SENP6 confirm: confirmation of human SENP6 protease inhibitors; 6,200 tested, 58% active; recombinant SENP6, Z-RLRGG-aminoluciferin luminescence; inhibition, % at 12.5 µM; AID 488915; shares compounds with SENP7 block
SENP7 confirm: human SENP7 inhibition, confirmed. shares compounds with SENP7 block. recombinant SENP7, Z-RLRGG-aminoluciferin luminescence, 40 min. 6,200 tested, 69% active. inhibition, % at 12.5 µM. AID 488917
Casp3 select: inhibits human caspase-3 in SENP selectivity test | shares compounds with SENP7 block | purified caspase-3, Z-DEVD-aminoluciferin luminescence, 60 min | inhibition, % at 12.5 µM | 6,200 tested, 60% active | AID 488918;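 active = mean inhibition above about 50%, limit read from the data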
Target sequence (P42574 28-227 limits assumed): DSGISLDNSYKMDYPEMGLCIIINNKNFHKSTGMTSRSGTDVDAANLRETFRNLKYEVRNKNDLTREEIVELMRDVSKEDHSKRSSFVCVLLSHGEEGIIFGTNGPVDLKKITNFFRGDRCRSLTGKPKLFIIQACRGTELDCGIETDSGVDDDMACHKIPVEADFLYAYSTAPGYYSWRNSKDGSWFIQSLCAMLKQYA
Luc interf: counter-screen for SENP inhibitors: luminescence interference; shares compounds with SENP7 block; Pre-incubated SENP8/Z-RLRGG-aminoluciferin, luciferase luminescence interference; inhibition, % at 12.5 µM; 6,200 tested, 39% active;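 active = mean inhibition above about 50% when retested at one dose, limit read from the data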
A number is an active result; - = inactive; ? = inconclusive; . = no result given. Rows were chosen to be rich in hits. Some 2.6% of all compounds tested hit in one or more screens of this group.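 Rule for the calls, unless noted: active = mean inhibition above about 50% in the one-dose retest (limit read from the data); inactive = the rest.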

SMILES | Platelet DG rel | SENP7 block | SENP6 block | SENP1 FRET inh | SENP8 block-1 | SENP8 block-2 | SENP8 confirm | SENP6 confirm | SENP7 confirm | Casp3 select | Luc interf
Cc1cc2ccccn2c1C(=S)NC(=O)c1ccccc1 | - | - | - | - | - | - | . | . | . | . | .
CCCSc1oc(-c2ccco2)nc1S(=O)(=O)c1ccc(C)cc1 | - | - | - | - | - | - | . | . | . | . | .
S=C(Nc1ccc(Cl)cc1)N1CCOCC1 | - | - | - | - | - | - | . | . | . | . | .
O=C(COC(=O)Cc1ccc(Cl)cc1)Nc1ccccc1-c1ccccc1 | - | - | - | - | - | - | . | . | . | . | .
COc1ccc2oc3ccc(OC)cc3c(=O)c2c1 | - | 89 | - | - | - | 62 | - | 53 | 70 | - | -
C=C(C)COc1ccc(-c2ncncc2-c2ccccc2OC)c(O)c1 | - | - | - | - | - | 85 | - | - | - | - | -
COc1cccc(NC(=O)Cc2ccccc2)c1 | - | 78 | 74 | - | - | 67 | 70 | 65 | 90 | 83 | 76
O=[N+]([O-])c1cccnc1Oc1ccccc1F | - | - | - | - | - | - | . | . | . | . | .
O=C(O)c1cc(O)c2c(c1)C(=O)c1cc(O)cc(O)c1C2=O | - | - | 51.9 | - | - | - | 67.0 | 60.0 | 84.3 | - | 72.1
CCCC(=O)Nc1ccc(NC(=O)c2cccc(OC)c2)nc1 | - | - | 52.3 | - | - | - | - | - | 75.2 | 76.4 | 52.2
C=C(NC(=O)C(=C)NC(=O)c1csc(C2=NC3c4csc(n4)C4NC(=O)c5csc(n5)C([C@@](C)(O)C(C)O)NC(=O)C5CSC(=N5)/C(=C\C)NC(=O)C(C(C)O)NC(=O)c5csc(n5)[C@]3(CC2)NC(=O)C(C)NC(=O)C(=C)NC(=O)C(C)NC(=O)C(C(C)CC)NC2C=Cc3c(C(C)O)cc(nc3C2O)C(=O)OC4C)n1)C(N)=O (stereo not given in full) | . | - | - | . | . | - | . | . | . | . | .
Cn1c(/C(C#N)=C/c2ccncc2)nc2ccccc21 | - | - | - | - | - | - | . | . | . | . | .
O=C(Nc1nc2c(F)cc(F)cc2s1)c1ccco1 | - | 78 | 88 | - | - | 74 | 60 | 88 | 96 | 90 | -
CC(C)C(=O)Nc1cccc(S(=O)(=O)NC2=NCCC2)c1 | . | . | . | - | - | . | . | . | . | . | .
Cc1cc(C)cc(OCC(=O)N/N=C/c2ccncc2)c1 | - | - | - | - | - | - | . | . | . | . | .
COc1ccccc1/C=C/C(=O)OCC(=O)Nc1nnc(-c2ccccc2)o1 | . | - | - | - | - | - | . | . | . | . | .
Cc1cc(C)c2oc(-c3cccc(N)c3)nc2c1 | - | - | - | - | - | - | . | . | . | . | .
c1ccc(-c2cn3c(n2)-c2ccccc2C3)cc1 | - | 97 | 96 | - | - | 96 | 99 | 100 | 103 | 99 | 97
Cn1c(/C(C#N)=C/c2ccc(O)cc2)nc2ccccc21 | - | - | 53 | - | - | - | 50 | - | 65 | . | -
COC(=O)Nc1nnc(-c2ccccc2Cl)s1 | - | 71.7 | 75.7 | - | - | - | 56.9 | 55.7 | 83.3 | - | -
Cc1ccc(NC2=CC(=O)C(=O)c3ccccc32)cc1 | - | - | 66 | - | - | 55 | - | 66 | - | - | -
CCOC(=O)c1c(C)[nH]c(N=Nc2cccc(OC)c2)c1C | - | 58 | - | - | - | - | 58 | 62 | 88 | - | -
O=C(Nc1cc(Cl)ccn1)C1CCN(S(=O)(=O)c2cccs2)CC1 | - | - | - | - | - | - | . | . | . | . | .
COc1cc(/C=N/NC(=O)C(=O)/C=C2\NC3(CCCC3)Cc3ccccc32)ccc1O | - | - | - | - | - | - | . | . | . | . | .
CC(=O)c1cccc(NC(=O)c2cnn3ccccc23)c1 | - | - | 56.6 | - | - | - | - | - | 77.6 | 78.3 | 56.3
